Measurements from different studies.
Compare with care: the assays were run in different laboratories.
PRMT3: Protein arginine N-methyltransferase 3 (PRMT3, Homo sapiens, UniProt O60678)
TDP1: Tyrosyl-DNA phosphodiesterase 1 (TDP1, Homo sapiens, UniProt Q9NUW8)
MAOA: Amine oxidase [flavin-containing] A (MAOA, Homo sapiens, UniProt P21397)

Structure (SMILES) | target | assay | setting | IC50 [µM]
CC(C)(C)n1nc(-c2cnc3cc(OC4CC4)ccc3c2)c(C(N)=O)c1N | Receptor-interacting serine/threonine-protein kinase 2 (RIPK2, Homo sapiens, UniProt O43353) | cell-free assay | – | 1.71
CC1(C)C(/C=C/C=C2/N(CCCc3ccccc3)c3ccc(Cl)cc3C2(C)C)=[N+](CCCc2ccccc2)c2ccc(Cl)cc21 | PRMT3 | enzyme activity, inhibitor, radiometric | – | 1.03
C[C@@H]1C[C@@H](O)/C=C/C=C\CC(=O)Cc2c(Cl)c(O)cc(O)c2C(=O)O1 | Mitogen-activated protein kinase kinase kinase 7 (MAP3K7, Homo sapiens, UniProt O43318) | enzyme activity, inhibitor, ATP luminescence | – | > 10
COc1cc2c(OC)nc3c4cc5c(cc4cc(OCCCN4CCC(N6CCCCC6)CC4)c3c2cc1OC)OCO5 | TDP1 | enzyme activity, inhibitor, fluorescence | – | 6.4
COc1cc(/C=C2\SC(=O)NC2=O)cc(F)c1OCCNc1nc2c(cnn2C2CCCC2)c(=O)[nH]1 | High affinity 3',5'-cyclic-AMP phosphodiesterase 7A (PDE7A, Homo sapiens, UniProt Q13946) | enzyme activity, inhibitor | – | 0.279
Nc1ncnc2c1ncn2[C@@H]1O[C@H](CSCCNC(=O)NC2CCCCC2)[C@@H](O)[C@H]1O | PRMT3 | enzyme activity, inhibitor, fluorescence | – | > 100
COc1cc(/C=C/C(=O)N2CCC(Cc3ccccc3)CC2)ccc1OCc1ccccc1 | MAOA | enzyme activity, inhibitor, fluorescence | – | 80.7
C=CC(=O)Nc1cc(Nc2nccc(Nc3cc(Cl)c(F)cc3C(C)(C)O)n2)c(OC)cc1N1CC[C@@H](N(C)C)C1 | High affinity nerve growth factor receptor (NTRK1, Homo sapiens, UniProt P04629) | enzyme activity, inhibitor | with preincubation | > 10
CCn1ncc2c1-c1cnc(N)c(c1)O[C@H](C)c1cc(F)ccc1-c1nn(C)nc1C2 | Focal adhesion kinase 1 (PTK2, Homo sapiens, UniProt Q05397) | enzyme activity, inhibitor, radiometric | – | 0.011
O=c1oc(Cl)c(Cl)c2ccccc12 | Rhomboid protease AarA (Providencia stuartii, UniProt P46116) | enzyme activity, inhibitor | – | 54
COc1cc2c(OC)nc3c4cc5c(cc4cc(OCCCN4CCCC4)c3c2cc1OC)OCO5 | TDP1 | enzyme activity, inhibitor, fluorescence | – | 4.8
CN1CCN(c2ccc(Nc3ncc4cc(C#N)c(=O)n(C5CCCC5)c4n3)cc2)CC1 | Tyrosine-protein kinase Lyn (LYN, Homo sapiens, UniProt P07948) | enzyme activity, inhibitor | – | 0.0358
COc1cc(C(=O)O)ccc1O[C@@H]1O[C@H](CO)[C@@H](O)[C@H](O)[C@H]1O | L-lactate dehydrogenase A chain (LDHA, Homo sapiens, UniProt P00338) | enzyme activity, inhibitor | pH 7.4 | > 500
C[C@H](NC(=O)[C@@H](c1cccnc1)N(C(=O)CCl)c1ccc(-n2cccc2)cc1)c1ccccc1 | Replicase polyprotein 1ab, main protease (rep, Severe acute respiratory syndrome coronavirus 2, UniProt P0DTD1) | enzyme activity, inhibitor, FRET | – | 0.05
COc1cccc(OC)c1OCCNCC1COc2ccccc2O1 (stereo not shown) | Alpha-1A adrenergic receptor (ADRA1A, Homo sapiens, UniProt P35348) | ligand displacement, radioligand | – | 0.00036
COc1cc(C[C@H]2C(=O)OC[C@@H]2Cc2ccc(OC)c(OC)c2)ccc1O | Cone cGMP-specific 3',5'-cyclic phosphodiesterase subunit alpha' (PDE6C, Homo sapiens, UniProt P51160) | enzyme activity, inhibitor | – | > 20
O=c1cc(-c2ccc(O)cc2)oc2c([C@@H]3O[C@H](CO)[C@@H](O)[C@H](O)[C@H]3O)c(O)c([C@@H]3O[C@H](CO)[C@@H](O)[C@H](O)[C@H]3O)c(O)c12 | MAOA | enzyme activity, inhibitor | – | 50.2
Nc1ncnc2c1ncn2[C@@H]1O[C@H](CSCCNC(=O)Nc2cccc3ccccc23)[C@@H](O)[C@H]1O | PRMT3 | enzyme activity, inhibitor, fluorescence | – | 81
CN(C)CCCN1c2ccccc2Sc2ccc(Cl)cc21 | Glutathione reductase, mitochondrial (GSR, Homo sapiens, UniProt P00390) | enzyme activity, inhibitor, absorbance | – | > 100
